Tests used:
[1] = target: T1, Glycogen phosphorylase, muscle form (Oryctolagus cuniculus) (UniProt P00489); experiment: Inhibition of rabbit muscle glycogen phosphorylase at 222 uM
T1 sequence (whole entry): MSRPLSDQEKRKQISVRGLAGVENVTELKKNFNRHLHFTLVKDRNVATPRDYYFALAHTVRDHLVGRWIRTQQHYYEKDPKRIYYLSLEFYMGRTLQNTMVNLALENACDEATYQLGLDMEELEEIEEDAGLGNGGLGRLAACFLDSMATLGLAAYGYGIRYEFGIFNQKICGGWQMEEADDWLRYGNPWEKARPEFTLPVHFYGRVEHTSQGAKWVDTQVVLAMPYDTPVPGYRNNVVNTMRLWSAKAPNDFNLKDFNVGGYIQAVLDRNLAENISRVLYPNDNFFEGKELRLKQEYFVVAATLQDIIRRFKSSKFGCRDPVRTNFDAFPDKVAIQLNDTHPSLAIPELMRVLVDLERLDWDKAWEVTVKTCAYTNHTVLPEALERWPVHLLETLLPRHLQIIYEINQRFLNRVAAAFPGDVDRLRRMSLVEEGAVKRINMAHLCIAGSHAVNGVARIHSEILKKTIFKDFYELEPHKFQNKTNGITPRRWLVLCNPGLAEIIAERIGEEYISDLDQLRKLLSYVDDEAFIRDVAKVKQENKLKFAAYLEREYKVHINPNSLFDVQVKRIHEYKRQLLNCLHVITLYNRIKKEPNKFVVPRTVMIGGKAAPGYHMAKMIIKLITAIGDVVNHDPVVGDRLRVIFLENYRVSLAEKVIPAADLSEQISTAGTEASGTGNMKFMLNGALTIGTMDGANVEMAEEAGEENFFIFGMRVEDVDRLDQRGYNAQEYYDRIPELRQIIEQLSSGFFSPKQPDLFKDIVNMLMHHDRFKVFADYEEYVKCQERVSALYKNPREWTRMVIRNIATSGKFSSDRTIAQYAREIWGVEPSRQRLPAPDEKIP
Method in brief: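 Rabbit muscle glycogen phosphorylase a at 0.475 µg/mL, assayed in the glycogen-synthesis direction. Run 30 min at 22 °C. Compounds added in 14% DMSO. Released phosphate read at 620 nm by malachite green/ammonium molybdate in 1 M HCl. Duplicates on two occasions, averaged.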

[2] = target: T2, Glycogen phosphorylase, muscle form (Oryctolagus cuniculus, UniProt P00489); experiment: Inhibition of rabbit muscle glycogen phosphorylase
T2 sequence (P00489 whole entry): T1 sequence (whole entry)

[3] = target: T1, Glycogen phosphorylase, muscle form (Oryctolagus cuniculus); settings: 111 uM

| SMILES | inhibition [1] [%] | IC50 [2] [µM] | inhibition [3] [%] |
| --- | --- | --- | --- |
| CCOC(=O)Cn1cccc(NC(C)=O)c1=O | < 20 |  |  |
| O=C(Cn1cccc(NCc2ccccc2)c1=O)NCc1ccc(Cl)c(Cl)c1 | 94 | 6.3 |  |
| CCCNc1cccn(CC(=O)N2CCCC2)c1=O | < 20 |  |  |
| NCCNC(=O)Cn1cccc(NC(=O)c2ccccc2)c1=O | < 20 |  |  |
| O=C(Nc1cccn(CC(=O)N2CCCC2)c1=O)c1ccccc1 | < 20 |  |  |
| CCCNC(=O)Cn1cccc(NC(C)=O)c1=O | < 20 |  |  |
| CC(=O)Nc1cccn(CC(=O)NCCO)c1=O | < 20 |  |  |
| CCCNc1cccn(CC(=O)NCc2ccccc2)c1=O | 80 | 343 |  |
| O=C(Cn1cccc(NCc2ccccc2)c1=O)NCc1ccccc1 |  | 34.2 | 96 |
| NS(=O)(=O)c1ccc(CCNC(=O)Cn2cccc(NC(=O)c3ccccc3)c2=O)cc1 | < 20 |  |  |
| CCCNc1cccn(CC(=O)OCC)c1=O | < 20 |  |  |
| CCCNC(=O)Cn1cccc(NC(=O)c2ccccc2)c1=O | < 20 |  |  |
| O=C(Cn1cccc(NC(=O)c2ccccc2)c1=O)N[C@H](CO)Cc1ccccc1 | < 20 |  |  |
| COc1ccccc1CNC(=O)Cn1cccc(NCc2ccccc2)c1=O | 38 | 308 |  |
| CC(C)CNC(=O)Cn1cccc(NC(=O)c2ccccc2)c1=O | < 20 |  |  |
| O=C(Cn1cccc(NC(=O)c2ccccc2)c1=O)N[C@@H](CO)Cc1ccccc1 | < 20 |  |  |
| CC(=O)Nc1cccn(CC(=O)NCc2ccccc2)c1=O | < 20 |  |  |
| O=C(Cn1cccc(NC(=O)c2ccccc2)c1=O)NCCO | < 20 |  |  |
| O=C(Cn1cccc(NCc2ccccc2)c1=O)NCc1ccccn1 | < 20 |  |  |
| O=C(Cn1cccc(NCc2ccccc2)c1=O)N1CCCC1 | < 20 |  |  |
| O=C(Cn1cccc(NC(=O)c2ccccc2)c1=O)NCc1ccccc1 | < 20 |  |  |
| O=C(Cn1cccc(NCc2ccccc2)c1=O)N[C@H](CO)Cc1ccccc1 | 94 |  |  |
| COCCCNC(=O)Cn1cccc(NC(=O)c2ccccc2)c1=O | < 20 |  |  |
| CC(C)NC(=O)Cn1cccc(NC(=O)c2ccccc2)c1=O | < 20 |  |  |

| SMILES | inhibition [1] [%] | IC50 [2] [µM] | inhibition [3] [%] |
| --- | --- | --- | --- |
| O=C(Nc1cccn(CC(=O)N2CCOCC2)c1=O)c1ccccc1 | < 20 |  |  |
| O=C(Nc1cccn(CC(=O)N2CCCCC2)c1=O)c1ccccc1 | < 20 |  |  |
| CCCNC(=O)Cn1cccc(NCCC)c1=O | < 20 |  |  |
| O=C(Cn1cccc(NC(=O)c2ccccc2)c1=O)N[C@H](CO)c1ccccc1 | < 20 |  |  |
| O=C(Cn1cccc(NC(=O)c2ccccc2)c1=O)NCc1ccc(Cl)c(Cl)c1 | 45 | 162 |  |
| CC(=O)Nc1cccn(CC(=O)NCc2ccc(Cl)c(Cl)c2)c1=O | 45 | 372 |  |
| CCCNC(=O)Cn1cccc(NCc2ccccc2)c1=O | < 20 |  |  |
| O=C(Cn1cccc(NC(=O)c2ccccc2)c1=O)NC1CCN(Cc2ccccc2)CC1 | < 20 |  |  |
| CCOC(=O)Cn1cccc(NC(=O)c2ccccc2)c1=O | < 20 |  |  |
| CC(=O)Nc1cccn(CC(=O)NC(C)C)c1=O | < 20 |  |  |
| O=C(Cn1cccc(NCc2ccccc2)c1=O)N[C@H](CO)c1ccccc1 | 40 | 120 |  |
| O=C(Cn1cccc(NC(=O)c2ccccc2)c1=O)NN1CCOCC1 | < 20 |  |  |
| CCCCNC(=O)Cn1cccc(NC(=O)c2ccccc2)c1=O | < 20 |  |  |
| CCNC(=O)Cn1cccc(NC(=O)c2ccccc2)c1=O | < 20 |  |  |
| O=C(Cn1cccc(NC(=O)c2ccccc2)c1=O)NCCN1CCCCC1 | < 20 |  |  |
| CC(=O)Nc1cccn(CC(=O)N2CCCC2)c1=O | < 20 |  |  |
| CC(C)(CO)NC(=O)Cn1cccc(NC(=O)c2ccccc2)c1=O | < 20 |  |  |
| CCOC(=O)Cn1cccc(NCc2ccccc2)c1=O | < 20 |  |  |
| CC(=O)Nc1cccn(CC(=O)NC2CCCCC2)c1=O | < 20 |  |  |
| O=C(Cn1cccc(NC(=O)c2ccccc2)c1=O)NCc1ccccn1 | < 20 |  |  |
| CC(C)NC(=O)Cn1cccc(NCc2ccccc2)c1=O | < 20 |  |  |
| CCCNc1cccn(CC(=O)NCc2ccc(Cl)c(Cl)c2)c1=O | 40 | 1770 |  |
| O=C(Cn1cccc(NCc2ccccc2)c1=O)NC1CCN(Cc2ccccc2)CC1 | 45 | 813 |  |
| O=C(Cn1cccc(NC(=O)c2ccccc2)c1=O)NCCCN1CCOCC1 | < 20 |  |  |
